# Screens: PubChem, several laboratories
# APP 5'UTR act = activates APP 5'UTR luciferase reporter; 190,000 compounds, 1% hits; SH-SY5Y APP 5'UTR luciferase reporter, luminescence; zero percent = DMSO vehicle wells; activation, % at 2 µM;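 active = activation above a set limit, based on mean plus 3 SD of controls, cut at about 140% in these data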
# NF-kB neuron act = raises NF-kB expression in human neuronal cells | 190,000 compounds, 1.6% hits | AID 1239 | fold change at 12.5 µM | NF-kB reporter expression; stronger effect = higher value; in the data active = fold change above about 3.3
# FLuc act counter = affects firefly luciferase, flagging false hits in luciferase stimulation screens; 200,000 tested, under 10 active; activation factor at 10 µM; P08659; ATPlite luciferase biochemical, luminescence, 10 min; 0 = ATP-free wells, 1 = DMSO control;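 active = luciferase activation factor, scaled between plate controls, of at least 2 with compound at 10 µM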
# Target sequence (P08659 whole entry, looked up): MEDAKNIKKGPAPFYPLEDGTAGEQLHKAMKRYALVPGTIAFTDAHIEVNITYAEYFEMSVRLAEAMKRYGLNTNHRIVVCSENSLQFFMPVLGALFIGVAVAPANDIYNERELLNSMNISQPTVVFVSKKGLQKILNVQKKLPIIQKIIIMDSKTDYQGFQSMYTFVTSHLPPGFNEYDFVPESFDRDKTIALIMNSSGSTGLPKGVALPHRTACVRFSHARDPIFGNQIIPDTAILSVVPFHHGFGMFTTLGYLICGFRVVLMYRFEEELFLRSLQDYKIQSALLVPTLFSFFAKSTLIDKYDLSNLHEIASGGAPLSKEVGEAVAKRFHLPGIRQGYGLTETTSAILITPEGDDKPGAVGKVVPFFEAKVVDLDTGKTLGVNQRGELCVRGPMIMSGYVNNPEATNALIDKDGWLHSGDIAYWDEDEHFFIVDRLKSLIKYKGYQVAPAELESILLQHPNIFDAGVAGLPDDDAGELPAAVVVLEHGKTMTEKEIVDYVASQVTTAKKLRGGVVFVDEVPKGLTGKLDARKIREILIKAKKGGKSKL
#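 Assay system: Luciferase/luciferin detection reagent, cell-free biochemical luciferase assay / Read-out: luciferase activation / Benchmarks: No-ATP low control, compound-free enzyme-plus-ATP high control / Medium: PBS buffer for ATP / Detection: luminescence measurement of luciferase light output / Schedule: 10 min at ambient temperature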
# TRAIL sens C8 = caspase-8 TRAIL sensitization. AID 624354. NB7+C8 cells + TRAIL, ATPlite viability luminescence. inhibition (viability loss, TRAIL sensitization), % at 10 µM. 360,000 compounds, 1% hits;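 active = compounds causing at least 50% loss of cell viability in the single-dose screen, relative to plate controls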
# PPC-1+TRAIL kill = kills PPC-1 cancer cells in the presence of TRAIL | AID 1443 | PPC-1 cells + TRAIL, ATPLite viability luminescence | cell killing (% activity), % at 4 µM or 5 µM | 220,000 compounds, 0.41% hits;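 active = cell killing above 50% in the first pass at 4 µM, then a duplicate retest at 5 µM averaging 50% or more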;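 note: plate controls were cells with TRAIL plus DMSO for no effect and medium-only wells lacking cells for full effect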
# FLuc inhib CS = Photinus pyralis luciferase inhibition counter-screen. P08659. ATPLite firefly luciferase biochemical luminescence, 10 min. inhibition, % at 10 µM. 200,000 compounds, 1.5% hits;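 active = inhibition above about 50% when tested at 10 µM, limit read from the data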
# Active calls of the source: *; . = not tested or not shown. Rows were chosen to be rich in hits. Some 2.2% of all compounds tested hit in one or more screens of this group.
SMILES,APP 5'UTR act,NF-kB neuron act,FLuc act counter,TRAIL sens C8,PPC-1+TRAIL kill,FLuc inhib CS
COc1ccc2nc(NC(=O)c3ccccc3F)sc2c1,.,.,.,69*,.,.
CCOc1ccc(S(=O)(=O)N2CCCC(C(=O)NCc3cccnc3)C2)cc1 (stereo unspecified),.,.,.,-4,.,.
CC(C)c1cc(C(=O)Nc2cccc(Cl)c2)no1,187*,11*,0.7,-14,0,26
O=C(Nc1ccc(NC(=O)C2CCCCC2)cn1)c1ccco1,112,4.6*,0.1,70*,58*,86*
CCOC(=O)c1c(NC(=O)CC(C)C)sc(C(C)=O)c1C,-14,5.9*,1.1,-1,10,-6
CCCN1Cc2cccc(C(=O)NCCc3cccc(C)c3)c2C1=O,.,.,.,-2,.,.
Nc1nonc1-c1nc2ccccc2n1Cc1ccc(F)cc1Cl,8,0.95,1,20,20,-1
Cc1ccc(NC(=S)c2nc3ccccc3s2)cc1,168*,1.1,0.3,44*,26,66*
O=c1c2c(nc3cc(-c4ccc(Cl)cc4)[nH]n13)CCS2,87,1.9,0.4,51*,41,60*
Cc1cc2nc(-c3cccnc3SCC(=O)NCc3ccco3)[nH]c2cc1C,119,5.3*,.,61*,.,.
COc1ccc(-c2nc3nc(C)cc(C)n3n2)cc1,.,1.5,0.4,37,37,59*
Cn1c(Cc2ccc(Cl)cc2)nnc1SCC(=O)NC1CC1,.,.,.,-17,.,.
Cc1c(C(=O)OC2CCCC2)[nH]c2c1C(=O)CC(c1ccco1)C2 (stereo unspecified),-94,4.3*,1,20,-16,-5
Cc1ccc(C(=O)Nc2ncc(Cc3ccc(F)cc3)s2)o1,134,7.9*,0.4,25,33,62*
CCOC(=O)c1sc(NC(=O)CSc2ccccn2)c(C#N)c1C,2,3.8*,1.1,-8,-8,-5
CC(=C/c1ccccc1)/C=N/NC(=O)c1cnccn1,65,1.9,0.3,45,25,74*
Cc1cc(C)nc(NNC(=O)c2ccccc2O)n1,-21,1.2,1,-2,16,-3
COc1cc2sc3ccc(C#CC4(O)CCCCC4)cc3c(=O)c2cc1OC,.,.,.,75*,.,.
O=C1S/C(=C/c2ccc(N3CCOCC3)o2)C(=O)N1Cc1ccc(F)cc1,14,1.7,1,2,7,0
CCOC(=O)c1c(C)oc(=O)c(CC)c1O,.,.,.,0,.,.
O=[N+]([O-])c1ccc(S(=O)(=O)NCCc2ccncc2)cc1,-6,1.3,1,-4,-2,-2
COc1ccc([C@H]2CC(=O)C[C@@H](CCn3cc(-c4ccccn4)nn3)O2)cc1,.,.,.,-26,.,.
CCCn1c(C(C)C)n[nH]c1=S,.,.,.,14,13,.
CN(C(=O)OC(C)(C)C)c1ccc(-c2nc3ccccc3s2)cc1,.,.,.,89*,.,.
C(=N\Nc1nc2ccccc2[nH]1)/c1cccs1,137*,4.1*,0.3,5,27,68*
SMILES,APP 5'UTR act,NF-kB neuron act,FLuc act counter,TRAIL sens C8,PPC-1+TRAIL kill,FLuc inhib CS
CCC(=O)Nc1nc2cc(OC)ccc2s1,87,3.6*,0.8,19,28,20
CC(C)(C)c1ccc(C(=O)Nc2cccc3c(=O)[nH][nH]c(=O)c23)cc1,91,1.8,0.3,47,31,70*
N/C(=N\OC(=O)c1ccc(F)cc1)c1ccccc1,94,3.5*,0,1,6,97*
Cc1ccc(-n2nnc(-c3cc4ccccc4n3C)n2)cc1,122,1.2,0.8,39,10,22
COc1ccc(-c2nc(N)ncc2-c2ccccc2OC)c(O)c1,.,.,.,-13,.,.
CC(C(=O)NC(=O)NC1CCCCC1)N(C)CC(=O)Nc1ccc(F)c(F)c1F (stereo unspecified),.,.,.,-21,.,.
Cc1ccc(NC(=O)COC(=O)CN2CCSC2=O)cc1Cl,.,.,.,3,.,.
CCCNC(=O)C1(C)CCN(Cc2ccc3ccccc3c2Br)C1 (stereo unspecified),.,.,.,13,.,.
COCCN(C(=O)COC(=O)CCC(=O)c1cccs1)c1c(N)n(Cc2ccccc2)c(=O)[nH]c1=O,.,.,.,-14,.,.
CC(C)CC(NC(=O)OC(C)(C)C)c1cn([C@@H](CCC(=O)OC(C)(C)C)C(=O)N2CCN(C(=O)OC(C)(C)C)CC2)nn1 (stereo partly specified),12,0.82,1,7,-16,-4
CCc1ccc(C(=O)COC(=O)c2cccnc2Cl)cc1,1,1.4,0.1,-4,8,91*
CCCC(=O)Nc1cccc(-c2nc3ccccc3c(=O)o2)c1,-2,3.9*,0.5,40,29,54*
Cc1ccnc(NC(=O)/C=C/c2ccccc2[N+](=O)[O-])c1,142*,7.7*,0.3,.,34,73*
Cn1c(=N)n(CC(=O)c2ccc(Cl)c(Cl)c2)c2ccccc21,.,.,.,66*,.,.
Clc1ccc(CSc2ccc(-c3ccccn3)nn2)cc1,53,1.9,1,15,10,0
Cc1c(C(=O)OCC(=O)N(C)CC(=O)Nc2ccc(F)cc2)oc2ccccc12,.,.,.,4,.,.
COc1cc(C(=O)O[C@H]2C/C(C)=C/CC[C@@]3(C)O[C@@H]3[C@H](O)[C@@H]2C(C)C)cc(OC)c1OC,.,.,.,5,.,.
O=C(Cn1c(=O)oc2ccccc21)NCC1COc2ccccc2O1 (stereo unspecified),.,.,.,1,.,.
CCCCn1c(=O)[nH]c(=O)c2c1nc(Cn1ncc(Cl)c(Cl)c1=O)n2CCC,.,.,.,95*,.,.
CCN(C(=O)COC(=O)C(C)(C)Oc1ccc(Cl)cc1)c1c(N)n(Cc2ccccc2)c(=O)[nH]c1=O,.,.,.,-14,.,.
c1ccc(CCNc2ncnc3c2cnn3-c2ccccc2)cc1,135,6.5*,0.9,8,-2,12
O=C(NC(=O)c1ccccc1)Nc1ccccc1,.,.,.,54*,.,.
Cc1cc(NC(=O)c2ccc(-c3ccccc3[N+](=O)[O-])o2)no1,.,.,.,16,.,.
C=CCc1c(C)nc(-c2ccccc2)nc1N/N=C/c1ccncc1,18,0.48,0.5,20,25,53*
Cc1ccc(S(=O)(=O)N2CCN(C(=O)C(C)Cn3cncn3)CC2)cc1 (stereo unspecified),.,.,.,-5,.,.
CCOC(=O)c1ccc2c(c1)n(CC)c(/C=C/N(C)c1ccccc1)[n+]2CC,-5,0.55,1.1,38,20,-5
CCOc1ccc(N(CC(=O)NCc2ccc(F)cc2)C(=O)c2snc(C(N)=O)c2N)cc1,.,.,.,12,.,.
N/C(=N\OC(=O)COc1ccc(Br)cc1Cl)c1ccncc1,140*,4.4*,0.9,11,24,14
CC[C@H](C)[C@H]1O[C@]2(CC[C@@H]1C)C[C@@H]1C[C@@H](CC=C(C)[C@@H](O[C@H]3C[C@H](OC)[C@@H](O[C@H]4C[C@H](OC)[C@@H](O)[C@H](C)O4)[C@H](C)O3)[C@@H](C)C=CC=C3CO[C@@H]4[C@H](O)C(C)=C[C@@H](C(=O)O1)[C@]34O)O2,.,.,.,71*,.,.
